Assay results from ChEMBL document CHEMBL1128270 (J Med Chem, 1995).
pIC50: −log10 of the molar value.

Legend:
[1] = molecular target: T1, 5-hydroxytryptamine receptor 1A (Rattus norvegicus, UniProt P19327); assay: In vitro binding affinity measured on serotonin 5-hydroxytryptamine 1A receptor using [3H]8-OH-DPAT as radioligand.
T1 sequence (P19327 whole entry): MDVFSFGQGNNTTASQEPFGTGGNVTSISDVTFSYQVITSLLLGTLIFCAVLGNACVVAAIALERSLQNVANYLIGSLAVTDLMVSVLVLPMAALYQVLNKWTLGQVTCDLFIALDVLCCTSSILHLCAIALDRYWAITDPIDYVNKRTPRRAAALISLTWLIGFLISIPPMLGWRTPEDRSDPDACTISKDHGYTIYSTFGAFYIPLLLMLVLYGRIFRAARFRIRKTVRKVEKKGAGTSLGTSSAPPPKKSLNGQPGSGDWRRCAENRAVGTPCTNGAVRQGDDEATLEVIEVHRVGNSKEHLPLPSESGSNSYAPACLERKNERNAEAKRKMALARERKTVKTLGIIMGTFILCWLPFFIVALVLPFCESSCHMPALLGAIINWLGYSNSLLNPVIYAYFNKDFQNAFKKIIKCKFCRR

[2] = molecular target: Serotonin 2 (5-HT2) receptor (Rattus norvegicus, UniProt P30994+P08909+P14842); assay: In vitro binding affinity measured on serotonin 5-hydroxytryptamine 2 receptor using [3H]ketanserin as radioligand.; type: protein assay
[3] = molecular target: T2, Adrenergic receptor alpha-1 (Rattus norvegicus, UniProt P15823+P23944+P43140); assay: In vitro binding affinity measured on alpha-1 adrenergic receptor using [3H]prazosin as radioligand.; type: protein assay
T2 sequence (P15823 whole entry): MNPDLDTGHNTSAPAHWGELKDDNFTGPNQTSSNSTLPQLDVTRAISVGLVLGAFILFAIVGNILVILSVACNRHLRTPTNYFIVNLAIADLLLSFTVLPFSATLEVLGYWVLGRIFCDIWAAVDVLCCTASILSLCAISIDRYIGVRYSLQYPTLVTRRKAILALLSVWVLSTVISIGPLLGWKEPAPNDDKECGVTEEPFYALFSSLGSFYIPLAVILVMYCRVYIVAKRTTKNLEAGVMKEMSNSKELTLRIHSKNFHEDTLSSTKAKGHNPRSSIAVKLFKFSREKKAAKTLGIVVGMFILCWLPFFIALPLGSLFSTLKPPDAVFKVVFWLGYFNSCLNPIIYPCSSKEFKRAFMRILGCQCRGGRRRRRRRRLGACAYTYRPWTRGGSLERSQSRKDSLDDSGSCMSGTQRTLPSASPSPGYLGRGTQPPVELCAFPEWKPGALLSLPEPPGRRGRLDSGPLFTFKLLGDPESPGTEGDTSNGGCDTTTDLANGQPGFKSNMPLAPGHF
T2 sequence (P23944 whole entry): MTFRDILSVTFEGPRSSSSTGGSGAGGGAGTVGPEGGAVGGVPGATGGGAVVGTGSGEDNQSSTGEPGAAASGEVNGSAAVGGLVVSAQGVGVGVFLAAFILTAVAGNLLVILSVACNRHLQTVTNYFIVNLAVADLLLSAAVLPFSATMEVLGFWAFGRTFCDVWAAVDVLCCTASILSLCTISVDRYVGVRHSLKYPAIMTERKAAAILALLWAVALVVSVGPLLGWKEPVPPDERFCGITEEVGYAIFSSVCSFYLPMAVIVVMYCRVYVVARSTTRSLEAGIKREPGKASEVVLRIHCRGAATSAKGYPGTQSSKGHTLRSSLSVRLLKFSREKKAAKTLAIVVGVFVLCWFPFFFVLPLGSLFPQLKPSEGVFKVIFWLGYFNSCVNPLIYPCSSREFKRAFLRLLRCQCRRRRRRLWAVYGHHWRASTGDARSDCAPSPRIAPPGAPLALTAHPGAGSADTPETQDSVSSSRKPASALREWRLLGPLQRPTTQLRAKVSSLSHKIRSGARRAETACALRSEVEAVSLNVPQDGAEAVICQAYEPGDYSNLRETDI
T2 sequence (P43140 whole entry): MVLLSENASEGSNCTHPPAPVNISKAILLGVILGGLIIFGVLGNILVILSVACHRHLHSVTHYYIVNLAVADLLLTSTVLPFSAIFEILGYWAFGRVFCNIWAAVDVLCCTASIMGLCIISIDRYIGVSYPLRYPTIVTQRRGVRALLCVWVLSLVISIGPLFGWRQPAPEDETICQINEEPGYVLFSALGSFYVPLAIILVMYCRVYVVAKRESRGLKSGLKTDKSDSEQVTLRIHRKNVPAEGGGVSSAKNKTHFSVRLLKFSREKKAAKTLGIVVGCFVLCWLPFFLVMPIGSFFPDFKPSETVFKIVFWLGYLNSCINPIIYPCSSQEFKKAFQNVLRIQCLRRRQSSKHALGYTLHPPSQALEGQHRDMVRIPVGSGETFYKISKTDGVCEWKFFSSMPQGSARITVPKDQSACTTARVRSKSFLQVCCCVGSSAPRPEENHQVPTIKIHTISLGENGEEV

D(2) dopamine receptor = D(2) dopamine receptor (Rattus norvegicus, UniProt P61169); assay: In vitro binding affinity measured on dopamine receptor D2 using [3H]spiroperidol as radioligand.
Chain of D(2) dopamine receptor (P61169 whole entry): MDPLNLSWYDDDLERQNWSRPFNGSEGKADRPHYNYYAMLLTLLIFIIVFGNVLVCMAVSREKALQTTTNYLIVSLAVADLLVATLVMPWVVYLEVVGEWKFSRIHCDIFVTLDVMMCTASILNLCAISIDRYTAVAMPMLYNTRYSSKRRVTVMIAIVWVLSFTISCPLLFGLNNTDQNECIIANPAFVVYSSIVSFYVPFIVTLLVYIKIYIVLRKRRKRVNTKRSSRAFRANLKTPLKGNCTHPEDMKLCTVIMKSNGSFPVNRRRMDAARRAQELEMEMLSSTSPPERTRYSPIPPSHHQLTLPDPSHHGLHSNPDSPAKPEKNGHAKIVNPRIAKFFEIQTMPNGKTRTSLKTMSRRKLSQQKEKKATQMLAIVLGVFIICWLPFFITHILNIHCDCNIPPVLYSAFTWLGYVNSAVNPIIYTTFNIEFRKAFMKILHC
In short: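 IC50 came from 7–9 drug concentrations in triplicate, over 2–4 independent experiments, analysed with EBDA. Specific binding exceeded 75% of total.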

Cavia porcellus = species: Cavia porcellus; assay: Selectivity as the ratio of IC50 value against sigma receptor to that of 5-HT1A receptor.
In short: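 Ratio of the σ IC50 to the 5-HT1A IC50. For σ, a P2 membrane fraction was prepared from whole male guinea pig brain without cerebellum in 50 mM Tris-HCl pH 7.4. [3H]DTG was 0.90 nM final, incubated 90 min at 25 °C, then filtered and counted. IC50 values came from 7–9 concentrations in triplicate (EBDA).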

[4] = Selectivity ratio of IC50 value against D-2 receptor to that of 5-HT1A receptor.
In short: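 Ratio of the D-2 IC50 to the 5-HT1A IC50. […] Each IC50 came from 7–9 concentrations in triplicate over 2–4 experiments (EBDA).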

[5] = molecular target: Serotonin 1a (5-HT1a) receptor/Adrenergic receptor alpha-1 (Rattus norvegicus) (UniProt P15823+P23944+P43140+P19327); assay: Selectivity ratio of IC50 value against alpha-1 receptor to that of 5-HT1A receptor.; type: protein assay
In short: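 Ratio of the α1 IC50 to the 5-HT1A IC50 ([3H]-8-OH-DPAT, rat cortex). For α1, male Sprague-Dawley rat cortex membranes were prepared in 50 mM Tris-HCl pH 7.7 with 10 μM pargyline and 0.1% ascorbate.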

| pIC50 [1] | IC50 [2] [µM] | IC50 [3] [µM] | pIC50 (D(2) dopamine receptor) | Selectivity (Cavia porcellus) | Selectivity [4] | Selectivity [5] | SMILES |
| --- | --- | --- | --- | --- | --- | --- | --- |
| 8.47 | 0.288 | 0.261 | 6.48 | 37 | 97 | 77 | COc1ccc2c(c1)C(CCCN1CCN(c3ccccn3)CC1)CCC2 (stereo not drawn) |
| 8.23 | 0.111 | 0.116 | 7.30 | 20 | 8.5 | 20 | COc1ccc2c(c1)C(SCCN1CCN(c3ccccc3OC)CC1)CCC2 (stereo not drawn) |
| 8.03 | – | 0.184 | 7.55 | – | 3 | 20 | COc1ccc2c(c1)C(CCCN1CCN(c3ccccc3)CC1)CCC2 (stereo not drawn) |
| 6.83 | 0.119 | 0.157 | 6.11 | – | – | – | COc1ccc2c(c1)C(CCCN1CCN(c3ccccc3)CC1)=CCC2 |
| 7.05 | 0.391 | 2.93 | 5.88 | 0.99 | 15 | 33 | COc1ccc2c(c1)C(CCCN1CCN(c3cccc(C(F)(F)F)c3)CC1)CCC2 (stereo not drawn) |
| 9.24 | 0.331 | 0.0314 | 6.75 | – | – | – | COc1cccc2c1CCCC2CCCN1CCN(c2ccccn2)CC1 (stereo not drawn) |
| 8.82 | 0.22 | 0.0432 | 7.29 | – | – | – | COc1ccc2c(c1)C(CCCN1CCN(c3ccccc3OC)CC1)CCC2 (stereo not drawn) |
| – | 0.204 | 0.049 | 6.52 | – | – | – | COc1cccc2c1CCC=C2CCCN1CCN(c2ccccc2)CC1 |
| 8.85 | 0.205 | 0.123 | 6.92 | – | – | – | COc1cccc2c1CCC=C2CCCN1CCN(c2ccccn2)CC1 |
| 8.95 | 0.147 | 0.00126 | 7.62 | – | – | – | COc1ccccc1N1CCN(CCCC2CCCc3ccsc32)CC1 (stereo not drawn) |
| 8.15 | 3.34 | 0.149 | 6.21 | 22 | 88 | 21 | COc1ccccc1N1CCN(CCNC2CCCc3c(OC)cccc32)CC1 (stereo not drawn) |
| 8.70 | 0.391 | 0.0245 | 7.04 | 114 | 45 | 12 | COc1ccc2c(c1)C(CCCN1CCN(c3ccccc3OC)CC1)=CCC2 |
| 6.84 | – | 7.17 | 6.33 | – | 3.2 | 49 | COc1cccc2c1CCCC2CCCN1CCN(c2cccc(C(F)(F)F)c2)CC1 (stereo not drawn) |
| 8.76 | – | 0.0783 | 7.81 | – | 8.9 | 45 | COc1ccccc1N1CCN(CCCCC2CCCc3c(OC)cccc32)CC1 (stereo not drawn) |
| 7.89 | – | 0.0962 | 5.23 | – | 455 | 7.4 | COc1ccccc1N1CCN(CCCCC2=CCCc3c(OC)cccc32)CC1 |

More lines, now with the values behind:

| SMILES | pIC50 [1] | IC50 [2] [µM] | IC50 [3] [µM] | pIC50 (D(2) dopamine receptor) | Selectivity (Cavia porcellus) | Selectivity [4] | Selectivity [5] |
| --- | --- | --- | --- | --- | --- | --- | --- |
| COc1ccccc1N1CCN(CC/C=C2\CCCc3c(OC)cccc32)CC1 | 9.28 | 0.667 | 0.006 | 7.95 | 100 | 22 | 12 |
| COc1ccc2c(c1)C(CCCCN1CCN(c3ccccc3OC)CC1)=CCC2 | 8.82 | 0.209 | 0.0153 | 7.97 | – | – | – |
| COc1ccccc1N1CCN(CCCC2CCCc3ccccc32)CC1 (stereo not drawn) | 9.41 | 0.155 | 0.00014 | 7.61 | – | 63 | 0.36 |
| COc1cccc2c1CCCC2CCCN1CCN(c2ccccc2)CC1 (stereo not drawn) | 9.44 | 0.17 | 0.0788 | 7.01 | – | – | – |
| COc1ccc2c(c1)C(CCCCN1CCN(c3ccccc3OC)CC1)CCC2 (stereo not drawn) | 8.05 | 0.329 | 0.0785 | 7.29 | – | – | – |
| COc1ccccc1N1CCN(CCCC2CCCc3c(OC)cccc32)CC1 (stereo not drawn) | 9.49 | 0.358 | 0.00194 | – | – | – | – |
| COc1ccc2c(c1)C(CCCN1CCN(c3cccc(C(F)(F)F)c3)CC1)=CCC2 | 6.86 | 1.17 | 3.07 | 5.89 | – | 9.4 | 22 |
| COc1cccc2c1CCC/C2=C\CCN1CCN(c2ccccn2)CC1 | 9.46 | 0.417 | 0.0722 | 6.82 | – | – | – |
| COc1ccccc1N1CCN(CC/C=C2\CCCc3ccccc32)CC1 | 8.74 | 0.147 | 0.0036 | 7.90 | 30 | 6.9 | 2 |
| COc1ccc2c(c1)C(CCCN1CCN(c3ccccn3)CC1)=CCC2 | 7.20 | 0.146 | 0.152 | 6.11 | 3.9 | 12 | 2.4 |
| COc1ccccc1N1CCN(CCSC2CCCc3c(OC)cccc32)CC1 (stereo not drawn) | 8.97 | – | 0.12 | 8.11 | – | 7.3 | 111 |
| COc1cccc2c1CCC=C2CCCN1CCN(c2cccc(C(F)(F)F)c2)CC1 | 7.25 | 2.37 | 0.278 | 6.19 | – | 12 | 5 |
| COc1ccccc1N1CCN(CCCC2=CCCc3c(OC)cccc32)CC1 | 8.06 | 0.77 | 0.0323 | 7.76 | 3.8 | 2 | 3.7 |
